Test results taken from ChEMBL document CHEMBL1138784, “Rational design, synthesis, and biological evaluation of bis(pyrimido[5,6,1-de]acridines) and bis(pyrazolo[3,4,5-kl]acridine-5-carboxamides) as new anticancer agents” (J Med Chem, 2004).
One block for each compound: values may come before it.

Assays:
[1] = Cytotoxicity against human H460M cancer cell line was determined after 144 hr; type: functional, cell-based; details: Cancer cell lines
How it was run: (§1)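 MTT colorimetric assay. Cells seeded by growth characteristics and preincubated 24 h, then exposed to drug for 1 h or 144 h at 37 °C, 5% CO2. H460M, MKN45 and PC-3 were grown in RPMI 1640 with 10% FCS. HCT116 was grown in D-MEM with 10% FBS and 2 mM glutamine.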

[2] = tested on: SW-620; test: Percent growth of colon SW-620 cell line was determined at 10e-8 M concentration after 48 hr of exposing; type: functional, Homo sapiens
How it was run: (§2)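 NCI sulforhodamine B screen. Cells seeded by growth rate, 24 h drug-free, then 48 h exposure to 10^-8, 10^-6 or 10^-5 M. Protein-stain optical density expressed as percent growth relative to untreated control (100%); negative values indicate cell kill.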

[3] = tested on: MOLT-4; test: Percent growth of leukemia MOLT-4 cell line was determined at 10e-6 M concentration after 48 h of exposing; type: functional, Homo sapiens; how it was run: as §2
[4] = Cytotoxicity against human H460M cancer cell line was determined after 1 hr; type: cell-based; details: Cancer cell lines; how it was run: as §1
[5] = tested on: SNB-19; test: Percent growth of CNS SNB-19 cell line was determined at 10e-8 M concentration after 48 hr of exposing; type: functional, Homo sapiens; how it was run: as §2
[6] = Cytotoxicity against human HCT116 cancer cell line was determined after 1 hr; type: cell-based; details: HCT-116, 1 h; how it was run: as §1
[7] = tested on: LoVo; test: Cytotoxicity against human LoVo cancer cell line was determined after 144 hr; type: functional, cell-based
How it was run: (§3)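 MTT assay on doxorubicin-sensitive LoVo and resistant LoVo/Dx cells, 24 h preincubation, then 1 h or 144 h drug exposure at 37 °C, 5% CO2. IC50 in nM. Resistance index is IC50 on LoVo/Dx divided by IC50 on LoVo.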

[8] = tested on: LoVo; test: Ratio of IC50 against sensitive LoVo cell line and that of doxorubicin resistance LoVo cell line was determined after 1 hr exposure; type: functional, Homo sapiens
[9] = tested on: Nucleic Acid; test: Binding site preference is determined as the ratio of Poly (dA-dT)2 to Poly (dG-dC)2; type: nucleic-acid assay
How it was run: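 Ethidium displacement fluorometry at pH 7.0 (10 mM Na2HPO4, 10 mM NaH2PO4, 1 mM EDTA) with 1.26 μM ethidium bromide and 1 μM [poly(dA-dT)]2 or [poly(dG-dC)]2, 20 °C. Ex 546 nm, em 595 nm, drug added serially from a DMSO stock. Preference taken from the [AT]/[GC] ratio of C50 values, counted significant only below 0.7 or above 1.3.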

[10] = tested on: NCI-H460; test: Percent growth of lung NCI-H460 cell line was determined at 10e-6 M concentration after 48 hr of exposing; type: functional, Homo sapiens; how it was run: as §2
[11] = tested on: DU-145; test: Percent growth of prostate DU-145 cell line was determined at 10e-5 M concentration after 48 hr of exposing; type: functional, Homo sapiens
[12] = Percent growth of melanoma LOX IMV1 cell line was determined at 10e-5 M concentration after 48 hr of exposing; type: functional, Homo sapiens; how it was run: as §2
[13] = tested on: DU-145; test: Percent growth of prostate DU-145 cell line was determined at 10e-6 M concentration after 48 hr of exposing; type: functional, Homo sapiens
[14] = tested on: MKN-45; test: Cytotoxicity against human MKN45 cancer cell line was determined after 144 hr; type: functional, cell-based; details: MKN-45, 144 h; how it was run: as §1
[15] = Cytotoxicity against human PC3 cancer cell line was determined after 1 hr; type: cell-based; details: Cancer cell lines; how it was run: as §1
[16] = tested on: HT-29; test: Cytotoxicity is determined as the concentration required to inhibit the growth of human colon adenocarcinoma (HT-29) cell line; type: functional, cell-based
[17] = tested on: PC-3; test: Cytotoxicity against human PC3 cancer cell line was determined after 144 hr; type: functional, cell-based; details: PC-3, 144 h; how it was run: as §1
[18] = tested on: SNB-19; test: Percent growth of CNS SNB-19 cell line was determined at 10e-6 M concentration after 48 hr of exposing; type: functional, Homo sapiens; how it was run: as §2
[19] = tested on: HCT-116; test: Cytotoxicity against human HCT116 cancer cell line was determined after 144 hr; type: functional, cell-based; details: HCT-116, 144 h; how it was run: as §1
[20] = tested on: MCF7; test: Percent growth of breast MCF-7 cell line was determined at 10e-5 M concentration after 48 hr of exposing; type: functional, Homo sapiens
[21] = tested on: MCF7; test: Percent growth of breast MCF-7 cell line was determined at 10e-8 M concentration after 48 hr of exposing; type: functional, Homo sapiens
[22] = Cytotoxicity against human LoVo cancer cell line was determined after 1 hr; type: cell-based; how it was run: as §3
[23] = tested on: MOLT-4; test: Percent growth of leukemia MOLT-4 cell line was determined at 10e-5 M concentration after 48 hr of exposing; type: functional, Homo sapiens; how it was run: as §2
[24] = Cytotoxicity against human MKN45 cancer cell line was determined after 1 hr; type: cell-based; details: Cancer cell lines; how it was run: as §1
[25] = Percent growth of melanoma LOX IMV1 cell line was determined at 10e-8 M concentration after 48 hr of exposing; type: functional, Homo sapiens; how it was run: as §2
[26] = tested on: DU-145; test: Percent growth of prostate DU-145 cell line was determined at 10e-8 M concentration after 48 h of exposing; type: functional, Homo sapiens
[27] = tested on: 786-0; test: Percent growth of renal 786-O cell line was determined at 10e-6 M concentration after 48 h of exposing; type: functional, Homo sapiens; how it was run: as §2
[28] = tested on: MCF7; test: Percent growth of breast MCF-7 cell line was determined at 10e-6 M concentration after 48 h of exposing; type: functional, Homo sapiens
[29] = tested on: MOLT-4; test: Percent growth of leukemia MOLT-4 cell line was determined at 10e-8 M concentration after 48 hr of exposing; type: functional, Homo sapiens; how it was run: as §2
[30] = tested on: OVCAR-4; test: Percent growth of ovarian OVCAR-4 cell line was determined at 10e-6 M concentration after 48 hr of exposing; type: functional, Homo sapiens; how it was run: as §2
[31] = tested on: NCI-H460; test: Percent growth of lung NCI-H460 cell line was determined at 10e-5 M concentration after 48 hr of exposing; type: functional, Homo sapiens; how it was run: as §2
[32] = Percent growth of melanoma LOX IMV1 cell line was determined at 10e-6 M concentration after 48 hr of exposing; type: functional, Homo sapiens; how it was run: as §2
[33] = tested on: 786-0; test: Percent growth of renal 786-O cell line was determined at 10e-5 M concentration after 48 hr of exposing; type: functional, Homo sapiens; how it was run: as §2
[34] = tested on: SNB-19; test: Percent growth of CNS SNB-19 cell line was determined at 10e-5 M concentration after 48 hr of exposing; type: functional, Homo sapiens; how it was run: as §2
[35] = tested on: OVCAR-4; test: Percent growth of ovarian OVCAR-4 cell line was determined at 10e-8 M concentration after 48 hr of exposing; type: functional, Homo sapiens; how it was run: as §2
[36] = tested on: SW-620; test: Percent growth of colon SW-620 cell line was determined at 10e-5 M concentration after 48 hr of exposing; type: functional, Homo sapiens; how it was run: as §2
[37] = tested on: OVCAR-4; test: Percent growth of ovarian OVCAR-4 cell line was determined at 10e-5 M concentration after 48 hr of exposing; type: functional, Homo sapiens; how it was run: as §2
[38] = tested on: 786-0; test: Percent growth of renal 786-O cell line was determined at 10e-8 M concentration after 48 h of exposing; type: functional, Homo sapiens; how it was run: as §2
[39] = tested on: NCI-H460; test: Percent growth of lung NCI-H460 cell line was determined at 10e-8 M concentration after 48 hr of exposing; type: functional, Homo sapiens; how it was run: as §2
[40] = tested on: LoVo; test: Cytotoxicity against doxorubicin resistant LoVo cell line was determined against 144 hrs; type: functional, cell-based; details: Homo sapiens; how it was run: as §3
[41] = tested on: SW-620; test: Percent growth of colon SW-620 cell line was determined at 10e-6 M concentration after 48 hr of exposing; type: functional, Homo sapiens; how it was run: as §2
[42] = Cytotoxicity against doxorubicin resistant LoVo cell line was determined against 1 hour; type: cell-based; details: Homo sapiens; how it was run: as §3

- Binding site preference [9]: 2.1
SMILES: COc1ccc2c(c1)c(=O)c1c(NCCCN(C)CCCNc3ccc4c(=O)n(CCN(C)C)c(=O)n5c6ccc(OC)cc6c(=O)c3c45)ccc3c(=O)n(CCN(C)C)c(=O)n2c31
- IC50 [1]: < 0.001 nM
- Growth [2]: 30%
- Growth [3]: -33%
- IC50 [4]: 0.06 nM
- Growth [5]: 38%
- IC50 [6]: 0.85 nM
- IC50 [7]: 0.95 nM
- Resistance index [8]: 4.2
- Growth [10]: -20%
- Growth [11]: -66%
- Growth [12]: -91%
- Growth [13]: 3%
- IC50 [14]: 0.0028 nM
- IC50 [15]: 4.7 nM
- IC50 [16]: < 0.1 nM
- IC50 [17]: 1.2 nM
- Growth [18]: 14%
- IC50 [19]: 0.66 nM
- Growth [20]: -63%
- Growth [21]: 39%
- IC50 [22]: 18 nM
- Growth [23]: -62%
- IC50 [24]: 0.05 nM
- Growth [25]: 26%
- Growth [26]: 40%
- Growth [27]: 10%
- Growth [28]: -3%
- Growth [29]: 6%
- Growth [30]: -37%
- Growth [31]: -87%
- Growth [32]: -34%
- Growth [33]: -79%
- Growth [34]: -48%
- Growth [35]: 0%
- Growth [36]: -49%
- Growth [37]: -72%
- Growth [38]: 37%
- Growth [39]: 14%
- IC50 [40]: 7.6 nM
- Growth [41]: -2%
- IC50 [42]: 76 nM

- Binding site preference [9]: 5.5
SMILES: COc1ccc2c(c1)-c1nn(CCN(C)C)c3ccc(C(=O)NCCCN(C)CCCNC(=O)c4ccc5c6c(c7cc(OC)ccc7nc46)NN5CCN(C)C)c(c13)N2
- IC50 [1]: 4.3 nM
- Growth [2]: 44%
- Growth [3]: -28%
- IC50 [4]: 26 nM
- Growth [5]: 47%
- IC50 [6]: 120 nM
- IC50 [7]: 5.1 nM
- Resistance index [8]: 58
- Growth [10]: 3%
- Growth [11]: -21%
- Growth [12]: -80%
- Growth [13]: -8%
- IC50 [14]: 13 nM
- IC50 [15]: > 100 nM
- IC50 [16]: 3 nM
- IC50 [17]: 39 nM
- Growth [18]: 0%
- IC50 [19]: 43 nM
- Growth [20]: -18%
- Growth [21]: 66%
- IC50 [22]: 53 nM
- Growth [23]: -28%
- IC50 [24]: 51 nM
- Growth [25]: 46%
- Growth [26]: 70%
- Growth [27]: 11%
- Growth [28]: 7%
- Growth [29]: 19%
- Growth [30]: -5%
- Growth [31]: -58%
- Growth [32]: 3%
- Growth [33]: -33%
- Growth [34]: -37%
- Growth [35]: 71%
- Growth [36]: -39%
- Growth [37]: -54%
- Growth [38]: 53%
- Growth [39]: 23%
- IC50 [40]: 290 nM
- Growth [41]: 3%
- IC50 [42]: 3100 nM

- Binding site preference [9]: 1.7
SMILES: CN(C)CCn1c(=O)c2ccc(NCCCN(C)CCCNc3ccc4c(=O)n(CCN(C)C)c(=O)n5c6ccc(O)cc6c(=O)c3c45)c3c(=O)c4cc(O)ccc4n(c1=O)c23
- IC50 [1]: < 0.001 nM
- Growth [2]: 36%
- Growth [3]: -37%
- IC50 [4]: < 0.001 nM
- Growth [5]: 34%
- IC50 [6]: 0.06 nM
- IC50 [7]: 3.9 nM
- Resistance index [8]: 8.3
- Growth [10]: -23%
- Growth [11]: -42%
- Growth [12]: -77%
- Growth [13]: -6%
- IC50 [14]: < 0.001 nM
- IC50 [15]: 2 nM
- IC50 [16]: < 0.1 nM
- IC50 [17]: 0.01 nM
- Growth [18]: -4%
- IC50 [19]: < 0.001 nM
- Growth [20]: -32%
- Growth [21]: 16%
- IC50 [22]: 98 nM
- Growth [23]: -60%
- IC50 [24]: < 0.001 nM
- Growth [25]: 20%
- Growth [26]: 32%
- Growth [27]: 1%
- Growth [28]: -1%
- Growth [29]: -4%
- Growth [30]: -37%
- Growth [31]: -60%
- Growth [32]: -50%
- Growth [33]: -52%
- Growth [34]: -17%
- Growth [35]: 42%
- Growth [36]: -8%
- Growth [37]: -36%
- Growth [38]: 36%
- Growth [39]: 11%
- IC50 [40]: 59 nM
- Growth [41]: 10%
- IC50 [42]: 810 nM
